From ChEMBL document CHEMBL4689842, “EUbOPEN Chemogenomics Library wave 1” (2021)

System: U2OS
Test: Multiplex assay against U2OS
Assay type: toxicity, cell-based
Conditions: human
Summary of the method: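 On a CQ1 microscope at 37°C and 5% CO2, live cells were imaged after compound addition. They had been stained at seeding with Hoechst33342, BioTracker Green Microtubule Cytoskeleton Dye, MitoTracker Red and Annexin V Alexa Fluor 680. CellPathfinder machine-learning gating assigned cells to Hoechst high-intensity objects or normal cells, normal cells to healthy, pyknosed or fragmented nuclei, and pyknosed cells to mitotic or apoptotic. Tubulin, mitochondrial-mass and membrane-permeability phenotypes are per cents of healthy-nucleus cells.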

[1] = 12 h, 1 µM, compound concentration 1 uM, replicate 1
[2] = 12 h, 1 µM, compound concentration 1 uM, replicate 2
[3] = 12 h, 10 µM, compound concentration 10 uM, replicate 1
[4] = 12 h, 10 µM, compound concentration 10 uM, replicate 2
[5] = 24 h, 1 µM, compound concentration 1 uM, replicate 1
[6] = 24 h, 1 µM, compound concentration 1 uM, replicate 2
[7] = 24 h, 10 µM, compound concentration 10 uM, replicate 1
[8] = 24 h, 10 µM, compound concentration 10 uM, replicate 2
[9] = 48 h, 1 µM, compound concentration 1 uM, replicate 1
[10] = 48 h, 1 µM, compound concentration 1 uM, replicate 2
[11] = 48 h, 10 µM, compound concentration 10 uM, replicate 1
[12] = 48 h, 10 µM, compound concentration 10 uM, replicate 2

COc1cc(-n2cnc3cc(-c4ccc(Cl)cc4)sc3c2=O)ccc1OCCN1CCCC1
Population Apoptotic (%) [1]: 45% | Population Fragmented Nuclei (%) [1]: 12% | Population Healthy Nuclei (%) [1]: 70% | Population Hoechst High Intensity Objects (%) [1]: 9% | Population Membrane Permeable-Phenotype (%) [1]: 9% | Population Mitochondria Different-Phenotype (%) [1]: 63% | Population Mitotic Cells (%) [1]: 54% | Population Normal (%) [1]: 90% | Population Pyknosed Nuclei (%) [1]: 16% | Population Tubulin-Different-Phenotype (%) [1]: 65% | Total Cell Count [1]: 157 | Population Apoptotic (%) [2]: 71% | Population Fragmented Nuclei (%) [2]: 11% | Population Healthy Nuclei (%) [2]: 77% | Population Hoechst High Intensity Objects (%) [2]: 16% | Population Membrane Permeable-Phenotype (%) [2]: 10% | Population Mitochondria Different-Phenotype (%) [2]: 44% | Population Mitotic Cells (%) [2]: 28% | Population Normal (%) [2]: 84% | Population Pyknosed Nuclei (%) [2]: 11% | Population Tubulin-Different-Phenotype (%) [2]: 34% | Total Cell Count [2]: 78 | Population Apoptotic (%) [3]: 72% | Population Fragmented Nuclei (%) [3]: 32% | Population Healthy Nuclei (%) [3]: 13% | Population Hoechst High Intensity Objects (%) [3]: 10% | Population Membrane Permeable-Phenotype (%) [3]: 61% | Population Mitochondria Different-Phenotype (%) [3]: 100% | Population Mitotic Cells (%) [3]: 27% | Population Normal (%) [3]: 90% | Population Pyknosed Nuclei (%) [3]: 54% | Population Tubulin-Different-Phenotype (%) [3]: 100% | Total Cell Count [3]: 144 | Population Apoptotic (%) [4]: 26% | Population Fragmented Nuclei (%) [4]: 22% | Population Healthy Nuclei (%) [4]: 57% | Population Hoechst High Intensity Objects (%) [4]: 8% | Population Membrane Permeable-Phenotype (%) [4]: 34% | Population Mitochondria Different-Phenotype (%) [4]: 93% | Population Mitotic Cells (%) [4]: 73% | Population Normal (%) [4]: 91% | Population Pyknosed Nuclei (%) [4]: 19% | Population Tubulin-Different-Phenotype (%) [4]: 97% | Total Cell Count [4]: 75 | Population Apoptotic (%) [5]: 56% | Population Fragmented Nuclei (%) [5]: 6% | Population Healthy Nuclei (%) [5]: 76% | Population Hoechst High Intensity Objects (%) [5]: 6% | Population Membrane Permeable-Phenotype (%) [5]: 8% | Population Mitochondria Different-Phenotype (%) [5]: 45% | Population Mitotic Cells (%) [5]: 43% | Population Normal (%) [5]: 93% | Population Pyknosed Nuclei (%) [5]: 16% | Population Tubulin-Different-Phenotype (%) [5]: 42% | Total Cell Count [5]: 175 | Population Apoptotic (%) [6]: 62% | Population Fragmented Nuclei (%) [6]: 16% | Population Healthy Nuclei (%) [6]: 71% | Population Hoechst High Intensity Objects (%) [6]: 10% | Population Membrane Permeable-Phenotype (%) [6]: 6% | Population Mitochondria Different-Phenotype (%) [6]: 25% | Population Mitotic Cells (%) [6]: 37% | Population Normal (%) [6]: 89% | Population Pyknosed Nuclei (%) [6]: 12% | Population Tubulin-Different-Phenotype (%) [6]: 21% | Total Cell Count [6]: 83 | Population Apoptotic (%) [7]: 95% | Population Fragmented Nuclei (%) [7]: 48% | Population Healthy Nuclei (%) [7]: 3% | Population Hoechst High Intensity Objects (%) [7]: 11% | Population Membrane Permeable-Phenotype (%) [7]: 100% | Population Mitochondria Different-Phenotype (%) [7]: 100% | Population Mitotic Cells (%) [7]: 4% | Population Normal (%) [7]: 88% | Population Pyknosed Nuclei (%) [7]: 47% | Population Tubulin-Different-Phenotype (%) [7]: 100% | Total Cell Count [7]: 147 | Population Apoptotic (%) [8]: 47% | Population Fragmented Nuclei (%) [8]: 24% | Population Healthy Nuclei (%) [8]: 52% | Population Hoechst High Intensity Objects (%) [8]: 14% | Population Membrane Permeable-Phenotype (%) [8]: 42% | Population Mitochondria Different-Phenotype (%) [8]: 89% | Population Mitotic Cells (%) [8]: 52% | Population Normal (%) [8]: 85% | Population Pyknosed Nuclei (%) [8]: 23% | Population Tubulin-Different-Phenotype (%) [8]: 81% | Total Cell Count [8]: 74 | Population Apoptotic (%) [9]: 59% | Population Fragmented Nuclei (%) [9]: 10% | Population Hoechst High Intensity Objects (%) [9]: 3% | Population Membrane Permeable-Phenotype (%) [9]: 7% | Population Mitochondria Different-Phenotype (%) [9]: 28% | Population Mitotic Cells (%) [9]: 40% | Population Normal (%) [9]: 96% | Population Pyknosed Nuclei (%) [9]: 14% | Population Tubulin-Different-Phenotype (%) [9]: 31% | Total Cell Count [9]: 187 | Population Apoptotic (%) [10]: 63% | Population Fragmented Nuclei (%) [10]: 12% | Population Healthy Nuclei (%) [10]: 74% | Population Hoechst High Intensity Objects (%) [10]: 5% | Population Membrane Permeable-Phenotype (%) [10]: 21% | Population Mitochondria Different-Phenotype (%) [10]: 31% | Population Mitotic Cells (%) [10]: 36% | Population Normal (%) [10]: 94% | Population Pyknosed Nuclei (%) [10]: 13% | Population Tubulin-Different-Phenotype (%) [10]: 19% | Total Cell Count [10]: 79 | Population Apoptotic (%) [11]: 97% | Population Fragmented Nuclei (%) [11]: 33% | Population Healthy Nuclei (%) [11]: 7% | Population Hoechst High Intensity Objects (%) [11]: 20% | Population Membrane Permeable-Phenotype (%) [11]: 88% | Population Mitochondria Different-Phenotype (%) [11]: 100% | Population Mitotic Cells (%) [11]: 2% | Population Normal (%) [11]: 79% | Population Pyknosed Nuclei (%) [11]: 59% | Population Tubulin-Different-Phenotype (%) [11]: 100% | Total Cell Count [11]: 189 | Population Apoptotic (%) [12]: 53% | Population Fragmented Nuclei (%) [12]: 25% | Population Healthy Nuclei (%) [12]: 59% | Population Hoechst High Intensity Objects (%) [12]: 5% | Population Membrane Permeable-Phenotype (%) [12]: 56% | Population Mitochondria Different-Phenotype (%) [12]: 96% | Population Mitotic Cells (%) [12]: 46% | Population Normal (%) [12]: 94% | Population Pyknosed Nuclei (%) [12]: 15% | Population Tubulin-Different-Phenotype (%) [12]: 96% | Total Cell Count [12]: 87

OC1(c2ccc(Cl)cc2)CCN(Cc2c[nH]c3ccccc23)CC1
Population Apoptotic (%) [1]: 64% | Population Fragmented Nuclei (%) [1]: 10% | Population Healthy Nuclei (%) [1]: 80% | Population Hoechst High Intensity Objects (%) [1]: 9% | Population Mitochondria Different-Phenotype (%) [1]: 15% | Population Mitotic Cells (%) [1]: 35% | Population Normal (%) [1]: 90% | Population Tubulin-Different-Phenotype (%) [1]: 11% | Total Cell Count [1]: 115 | Population Apoptotic (%) [2]: 0% | Population Fragmented Nuclei (%) [2]: 13% | Population Healthy Nuclei (%) [2]: 77% | Population Hoechst High Intensity Objects (%) [2]: 10% | Population Membrane Permeable-Phenotype (%) [2]: 3% | Population Mitochondria Different-Phenotype (%) [2]: 13% | Population Mitotic Cells (%) [2]: 100% | Population Normal (%) [2]: 89% | Population Pyknosed Nuclei (%) [2]: 9% | Population Tubulin-Different-Phenotype (%) [2]: 9% | Total Cell Count [2]: 78 | Population Apoptotic (%) [3]: 52% | Population Fragmented Nuclei (%) [3]: 15% | Population Healthy Nuclei (%) [3]: 35% | Population Hoechst High Intensity Objects (%) [3]: 5% | Population Membrane Permeable-Phenotype (%) [3]: 10% | Population Mitochondria Different-Phenotype (%) [3]: 92% | Population Mitotic Cells (%) [3]: 47% | Population Normal (%) [3]: 94% | Population Pyknosed Nuclei (%) [3]: 48% | Population Tubulin-Different-Phenotype (%) [3]: 84% | Total Cell Count [3]: 165 | Population Apoptotic (%) [4]: 42% | Population Fragmented Nuclei (%) [4]: 13% | Population Healthy Nuclei (%) [4]: 38% | Population Hoechst High Intensity Objects (%) [4]: 3% | Population Membrane Permeable-Phenotype (%) [4]: 4% | Population Mitochondria Different-Phenotype (%) [4]: 95% | Population Mitotic Cells (%) [4]: 57% | Population Normal (%) [4]: 96% | Population Pyknosed Nuclei (%) [4]: 47% | Population Tubulin-Different-Phenotype (%) [4]: 60% | Total Cell Count [4]: 74 | Population Apoptotic (%) [5]: 50% | Population Fragmented Nuclei (%) [5]: 7% | Population Healthy Nuclei (%) [5]: 82% | Population Hoechst High Intensity Objects (%) [5]: 4% | Population Membrane Permeable-Phenotype (%) [5]: 3% | Population Mitochondria Different-Phenotype (%) [5]: 6% | Population Mitotic Cells (%) [5]: 50% | Population Normal (%) [5]: 95% | Population Pyknosed Nuclei (%) [5]: 9% | Population Tubulin-Different-Phenotype (%) [5]: 10% | Total Cell Count [5]: 119 | Population Apoptotic (%) [6]: 20% | Population Fragmented Nuclei (%) [6]: 5% | Population Healthy Nuclei (%) [6]: 88% | Population Hoechst High Intensity Objects (%) [6]: 8% | Population Membrane Permeable-Phenotype (%) [6]: 4% | Population Mitochondria Different-Phenotype (%) [6]: 13% | Population Mitotic Cells (%) [6]: 80% | Population Normal (%) [6]: 91% | Population Pyknosed Nuclei (%) [6]: 6% | Population Tubulin-Different-Phenotype (%) [6]: 8% | Total Cell Count [6]: 77 | Population Apoptotic (%) [7]: 61% | Population Fragmented Nuclei (%) [7]: 20% | Population Healthy Nuclei (%) [7]: 22% | Population Hoechst High Intensity Objects (%) [7]: 9% | Population Membrane Permeable-Phenotype (%) [7]: 20% | Population Mitochondria Different-Phenotype (%) [7]: 79% | Population Mitotic Cells (%) [7]: 38% | Population Normal (%) [7]: 90% | Population Pyknosed Nuclei (%) [7]: 56% | Population Tubulin-Different-Phenotype (%) [7]: 50% | Total Cell Count [7]: 197 | Population Apoptotic (%) [8]: 66% | Population Fragmented Nuclei (%) [8]: 21% | Population Healthy Nuclei (%) [8]: 27% | Population Hoechst High Intensity Objects (%) [8]: 5% | Population Membrane Permeable-Phenotype (%) [8]: 5% | Population Mitochondria Different-Phenotype (%) [8]: 94% | Population Mitotic Cells (%) [8]: 33% | Population Normal (%) [8]: 94% | Population Pyknosed Nuclei (%) [8]: 51% | Population Tubulin-Different-Phenotype (%) [8]: 52% | Total Cell Count [8]: 85 | Population Apoptotic (%) [9]: 23% | Population Healthy Nuclei (%) [9]: 83% | Population Mitochondria Different-Phenotype (%) [9]: 11% | Population Mitotic Cells (%) [9]: 76% | Population Pyknosed Nuclei (%) [9]: 9% | Population Tubulin-Different-Phenotype (%) [9]: 8% | Total Cell Count [9]: 132 | Population Apoptotic (%) [10]: 41% | Population Fragmented Nuclei (%) [10]: 7% | Population Healthy Nuclei (%) [10]: 81% | Population Hoechst High Intensity Objects (%) [10]: 3% | Population Membrane Permeable-Phenotype (%) [10]: 3% | Population Mitochondria Different-Phenotype (%) [10]: 17% | Population Mitotic Cells (%) [10]: 58% | Population Normal (%) [10]: 96% | Population Pyknosed Nuclei (%) [10]: 11% | Population Tubulin-Different-Phenotype (%) [10]: 16% | Total Cell Count [10]: 85 | Population Apoptotic (%) [11]: 79% | Population Fragmented Nuclei (%) [11]: 37% | Population Healthy Nuclei (%) [11]: 6% | Population Hoechst High Intensity Objects (%) [11]: 12% | Population Membrane Permeable-Phenotype (%) [11]: 25% | Population Mitochondria Different-Phenotype (%) [11]: 87% | Population Mitotic Cells (%) [11]: 20% | Population Normal (%) [11]: 88% | Population Pyknosed Nuclei (%) [11]: 56% | Population Tubulin-Different-Phenotype (%) [11]: 62% | Total Cell Count [11]: 282 | Population Apoptotic (%) [12]: 70% | Population Fragmented Nuclei (%) [12]: 32% | Population Healthy Nuclei (%) [12]: 12% | Population Hoechst High Intensity Objects (%) [12]: 8% | Population Membrane Permeable-Phenotype (%) [12]: 75% | Population Mitochondria Different-Phenotype (%) [12]: 75% | Population Mitotic Cells (%) [12]: 29% | Population Normal (%) [12]: 91% | Population Pyknosed Nuclei (%) [12]: 54% | Population Tubulin-Different-Phenotype (%) [12]: 50% | Total Cell Count [12]: 111
